An excerpt weighted towards active compounds, which were near 1.6% of everything screened.
LANA-H2B inh: blocks KSHV LANA binding to histone H2A/H2B; cell-free LANA-H2A/H2B peptide, fluorescence polarization; inhibition, % (test concentration not listed); 320,000 tested, 0.6% active; in the data active means inhibition mostly above about 10%, no sharp cut-off; inactive means mostly below about 6.7%
Arrestin-AP2 inh: human beta-arrestin and AP2 interaction inhibition. inhibition, % at 10 µM. 340,000 tested, 0.31% active. FITC-arrestin peptide / GST-AP2 beads, flow cytometry; AP2 beta2 appendage carries R879A mutation;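 active means inhibition above a set limit, near 3 SD of compounds lacking own fluorescence, cut at about 54% in these data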;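 further: plate controls were DMSO wells for no effect and 5 µM unlabelled arrestin peptide for full effect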
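Measured by: flow cytometry, FL1 (488/535 nm); Material: AP2 appendage R879A on GSH beads; Evaluation: percent response; Timing: pre-incubation 12 min, peptide binding 1 h, room temperature; Also added: 50 nM FITC-arrestin peptide; Medium: PBS with 0.05% Tween 20 and 0.1% BSA.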
HDAC3 inh: inhibitors of human histone deacetylase 3; O15379; recombinant HDAC3, fluorogenic peptide/trypsin coupled, fluorescence; inhibition, % at 8.3 µM; 320,000 tested, 0.15% active; AID 2718; in the data active means inhibition above about 26%, passing the limit was not always enough; inconclusive means no clear call, values can overlap the other calls
T cell modulator: modulates CD8 T cell binding to vesicles; 2C CD8+ T cell-vesicle binding, flow cytometry; hits give low values; response (vesicle binding), % at 7 µM; 330,000 tested, 0.068% active; AID 2052;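 active means response, share of CD8 T cells binding vesicles, and their 90th percentile fluorescence all below set limits, cut at about 80% in these data, passing the limit was not always enough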;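 further: values below 100% mean blocked vesicle binding to the CD8+ T cells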
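Material: 2C TCR transgenic mouse naive CD8+ T cells, MACS-purified. Also added: QL9-charged Drosophila Ld/ICAM-1/B7-1 vesicles. Timing: binding 1.5 h at 37 °C. Measured by: high-throughput flow cytometry with anti-B7-1 and anti-CD8 staining. Read-out: percent CD8+ FL2 mean versus row control. Controls: Unloaded micro-vesicles (low), QL9 vesicles with 0.7% DMSO (high).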
GASC-1 inh: human JMJD2C demethylase inhibition; Q9H3R0; inhibition, % at 2.35 µM; 330,000 tested, 0.069% active; GST-JMJD2C(1-420) H3K9me3 demethylation, DELFIA europium;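 active means more than half of a compound's replicate wells show inhibition beyond 50%, single wells judged on their own value; inconclusive means some, but no more than half, of replicates pass 50% inhibition; inactive means no replicate passes 50% inhibition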;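 further: signal counts dimethyl H3K9 product captured on neutravidin plate; 0% = median of DMSO wells and 100% = 0.3 times that DMSO median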
Pemphigus Ab inh: human desmoglein-3 autoantibody binding inhibition; P32926; DSG3-coupled beads, scFv-anti-DSG3-GFP binding, flow cytometry; hits give low values; binding (percent of control), % at 10 µM; 310,000 tested, 0.48% active; AID 588358;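 active means binding more than 3 SD below its plate's average and above zero; inconclusive means below that plate limit but binding exactly zero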;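 further: hits lower antibody fragment binding to DSG3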
Target sequence (P32926 whole entry, looked up, the tested form may be a part): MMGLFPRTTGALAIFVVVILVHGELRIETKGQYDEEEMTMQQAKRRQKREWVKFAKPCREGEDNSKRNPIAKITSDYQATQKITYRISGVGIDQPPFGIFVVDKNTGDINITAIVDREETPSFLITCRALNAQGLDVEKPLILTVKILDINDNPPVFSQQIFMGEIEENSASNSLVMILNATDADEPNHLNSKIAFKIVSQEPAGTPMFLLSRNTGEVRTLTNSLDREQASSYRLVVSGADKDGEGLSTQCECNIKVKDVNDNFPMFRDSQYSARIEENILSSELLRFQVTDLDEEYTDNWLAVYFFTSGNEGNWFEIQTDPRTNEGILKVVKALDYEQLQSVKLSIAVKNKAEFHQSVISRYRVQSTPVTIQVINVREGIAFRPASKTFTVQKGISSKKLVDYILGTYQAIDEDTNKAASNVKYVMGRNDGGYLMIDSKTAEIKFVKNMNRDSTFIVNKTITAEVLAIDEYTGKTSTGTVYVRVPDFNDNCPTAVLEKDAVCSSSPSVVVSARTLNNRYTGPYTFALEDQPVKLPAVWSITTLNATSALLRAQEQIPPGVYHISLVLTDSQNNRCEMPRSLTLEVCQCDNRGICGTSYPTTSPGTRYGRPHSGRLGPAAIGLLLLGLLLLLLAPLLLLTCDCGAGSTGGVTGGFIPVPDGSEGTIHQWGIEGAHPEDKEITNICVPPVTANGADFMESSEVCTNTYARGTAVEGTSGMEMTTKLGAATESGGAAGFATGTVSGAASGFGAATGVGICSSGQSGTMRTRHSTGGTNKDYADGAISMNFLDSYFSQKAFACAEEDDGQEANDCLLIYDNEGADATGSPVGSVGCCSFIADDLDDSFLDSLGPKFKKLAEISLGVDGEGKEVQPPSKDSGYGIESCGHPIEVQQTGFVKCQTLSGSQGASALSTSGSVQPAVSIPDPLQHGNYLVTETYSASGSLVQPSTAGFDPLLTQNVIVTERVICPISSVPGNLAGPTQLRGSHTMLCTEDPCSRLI
Arr AP2 CP1: blocks beta-arrestin peptide binding to human AP2; GST-AP2 beads, FITC arrestin peptide binding, flow cytometry; GST-fused beta2-adaptin appendage, R879A mutant; 1,300 tested, 2% active; AID 504908; shares compounds with Arrestin-AP2 inh; inhibition, % at 10 µM;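 active means inhibition above a set limit, roughly 3 SD of non-fluorescent compound noise, cut at about 38% in these data; inactive means inhibition at or below that limit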;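 further: loss of bead fluorescence from 50 nM FITC arrestin peptide bound to appendage; 0% = negative control wells and 100% = excess unlabelled arrestin peptide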
GST GSH counter: counter-screen for beta-arrestin AP2 inhibitors: GST-GSH bead binding; shares compounds with Arrestin-AP2 inh; GST-fluorescein binding to GSH beads, fluorescence; inhibition, % at 10 µM; 1,300 tested, 2% active; AID 588338;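 active means inhibition above 50%, about 3 SD of the inhibition seen with non-fluorescent compounds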;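 further: fluorescein maleimide labelled GST captured on 4 micron glutathione beads; higher means more loss of bead fluorescence from quenching or blocked binding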
An asterisk follows results filed as active.

For CC1(C)Cc2c(sc3c2c(=O)n(Cc2ccccc2)c2nncn32)CO1 the results were Arrestin-AP2 inh 62*, Pemphigus Ab inh 98, Arr AP2 CP1 8 and GST GSH counter 0.
Screening NS(=O)(=O)c1ccc(N/N=C/c2ccc(O)c(O)c2O)c([N+](=O)[O-])c1 returned Arrestin-AP2 inh 78*, Pemphigus Ab inh 28, Arr AP2 CP1 41* and GST GSH counter 14.
CON(c1nc(N(C)C)nc(N(C)C)n1)S(=O)(=O)c1ccccc1Cl was read as LANA-H2B inh 1, Arrestin-AP2 inh 6, HDAC3 inh 7, T cell modulator 422, GASC-1 inh 0 and Pemphigus Ab inh 89.
Screening COc1cccc(NC(=O)c2nn(C)c3c2CS(=O)(=O)c2ccccc2-3)c1 returned LANA-H2B inh 0, Arrestin-AP2 inh 5, HDAC3 inh -5, T cell modulator 537, GASC-1 inh 1 and Pemphigus Ab inh 104.
`CCOC(=O)C1CCN(c2cc3c(cc2NC(=O)c2ccc(OC)c(OC)c2)n(C)c(=O)n3C)CC1` gave LANA-H2B inh -3, Arrestin-AP2 inh 28, HDAC3 inh 1, T cell modulator 298, GASC-1 inh -5, Pemphigus Ab inh 101, Arr AP2 CP1 6 and GST GSH counter -8.
Cc1cc(C)cc(OCC(=O)N/N=C/c2ccccn2)c1 was read as LANA-H2B inh 8, Arrestin-AP2 inh -14, HDAC3 inh 0, T cell modulator 228, GASC-1 inh -4 and Pemphigus Ab inh 98.
Screening CSc1nc2c(c(=O)n1Cc1ccccc1)SC(C)C2 (stereo not drawn) returned LANA-H2B inh -4, Arrestin-AP2 inh 56*, HDAC3 inh 5, T cell modulator 369, GASC-1 inh 5, Pemphigus Ab inh 98, Arr AP2 CP1 -5 and GST GSH counter -2.
For Cc1cnc(C(=O)OCC(=O)c2ccc(C3CCCCC3)cc2)cn1 the results were LANA-H2B inh 4, Arrestin-AP2 inh 57*, HDAC3 inh -1, T cell modulator inactive, GASC-1 inh -4, Pemphigus Ab inh 103, Arr AP2 CP1 2 and GST GSH counter -3.
For CCCOc1ccc(C2C(C(=O)c3ccc(C)o3)=C(O)C(=O)N2Cc2ccco2)cc1OCC (stereo not drawn) the results were LANA-H2B inh -5, Arrestin-AP2 inh 64*, HDAC3 inh 11, T cell modulator 394, GASC-1 inh 13, Pemphigus Ab inh 110, Arr AP2 CP1 7 and GST GSH counter 2.
`Cc1ccc(S(=O)(=O)N(C)CC(=O)O/N=C(\N)c2ccccn2)cc1` gave LANA-H2B inh 4, Arrestin-AP2 inh 97*, HDAC3 inh -2, T cell modulator 266, GASC-1 inh 127, Pemphigus Ab inh 99, Arr AP2 CP1 6 and GST GSH counter -7.
Screening O=C(c1ccc(Br)cc1)c1cc2ccc(O)cc2oc1=O returned LANA-H2B inh 4, Arrestin-AP2 inh 6, HDAC3 inh -7, T cell modulator 592, GASC-1 inh -7 and Pemphigus Ab inh 110.
`CCOC(=O)CN1C(=O)NC2NC(=O)NC21` (stereo not drawn) gave LANA-H2B inh -13, Arrestin-AP2 inh 79*, HDAC3 inh -7, T cell modulator 178, GASC-1 inh 2, Pemphigus Ab inh 91, Arr AP2 CP1 4 and GST GSH counter -6.
Screening COc1ccc(C(=O)NCC2(c3ccc(OC)c(OC)c3)CCCC2)c(OC)c1 returned LANA-H2B inh 2, Arrestin-AP2 inh 3, HDAC3 inh 1, T cell modulator 87, GASC-1 inh 14 and Pemphigus Ab inh 123.
Screening COc1ccc(-n2nc(N)c(C(N)=O)n2)cc1 returned LANA-H2B inh -4, Arrestin-AP2 inh 55*, HDAC3 inh -9, T cell modulator 173, GASC-1 inh 0, Pemphigus Ab inh 96, Arr AP2 CP1 8 and GST GSH counter 3.
`CC12CCC3c4cc(CN5CCOCC5)c(O)cc4CCC3C1CCC2=O` (stereo not drawn) gave Arrestin-AP2 inh 1 and Pemphigus Ab inh 92.
Screening CCC(=O)n1nc(-c2cccnc2)nc1NCc1ccccc1 returned Arrestin-AP2 inh -26, GASC-1 inh -9 and Pemphigus Ab inh 103.
Screening CC(=O)C[C@@H](O)CC(=O)[C@@H]1OC(=O)CCCCCc2ccccc21 returned Arrestin-AP2 inh -2, T cell modulator 235 and Pemphigus Ab inh 98.
For CCOC(=O)N1CCN(C(=O)COC(=O)CNC(=O)c2ccc(OCC)c(OCC)c2)CC1 the results were Arrestin-AP2 inh -14 and Pemphigus Ab inh 95.
Screening O=C(Nc1ccc(-c2cn3ccsc3n2)cc1)C1CC1 returned LANA-H2B inh -3, Arrestin-AP2 inh -4, HDAC3 inh 4, T cell modulator 313 and GASC-1 inh 14.
COc1cc2c(cc1NC(=O)Nc1ccccc1)oc1ccccc12 was read as LANA-H2B inh -4, Arrestin-AP2 inh -3, HDAC3 inh -9, T cell modulator 275, GASC-1 inh -2, Pemphigus Ab inh 112, Arr AP2 CP1 5 and GST GSH counter -1.
Screening Cc1ccc(N/C=C2/Sc3ccccc3NC2=O)cc1 returned LANA-H2B inh -8, Arrestin-AP2 inh 83*, HDAC3 inh 10, T cell modulator 475, GASC-1 inh 4, Pemphigus Ab inh 272, Arr AP2 CP1 12 and GST GSH counter 22.
CNCCCCOc1ccccc1Cc1ccccc1 was read as LANA-H2B inh 2, HDAC3 inh 1, T cell modulator 637 and GASC-1 inh 2.
